The record followed here is ChEMBL document CHEMBL1152744, “Select pyrimidinones inhibit the propagation of the malarial parasite, Plasmodium falciparum” (Bioorg Med Chem, 2009).

Data set [1] has as its system Plasmodium falciparum. Description: Antimalarial activity against chloroquine-resistant Plasmodium falciparum Dd2 infected human erythrocytes after 72 hrs by [3H]hypoxanthine uptake. The format is functional, organism-based. In short, it runs like this:
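Asexual blood-stage P. falciparum Dd2 (chloroquine-resistant) in human erythrocytes, exposed to compound for 72 h, with [3H]hypoxanthine added for the last 24 h. Dose-response series were run, and IC50 was calculated by linear regression on the linear portions of plotted uptake values. Chloroquine was included as an internal control.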

Data set [2] deals with Heat shock 70 kDa protein (Plasmodium falciparum) (UniProt P11144). Description: Inhibition of Plasmodium falciparum Hsp70 ATPase activity assessed as residual enzyme activity at 300 uM relative to control. In short, it runs like this: (§1)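 Steady-state ATPase assay with P. falciparum Hsp70, yeast Ssa1 or human Hsp70. Compound at 300 μM final; activity standardized to an equal volume of DMSO, set to 1. Values are means of 6 independent experiments, ±SD where shown.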

Data set [3] concerns the target Heat shock protein SSA1 (Saccharomyces cerevisiae S288c) (UniProt P10591). Briefly: Inhibition of Saccharomyces cerevisiae Ssa1 ATPase activity assessed as residual enzyme activity at 300 uM relative to control. In short, it runs like this:
as §1

The target of data set [4] is Heat shock 70 kDa protein 1A (Homo sapiens) (UniProt P0DMV8). Description: Inhibition of human HSPA1A ATPase activity assessed as residual enzyme activity at 300 uM relative to control. The essentials:
as §1

Data set [5] can be described thus: Cytotoxicity against human HepG2 cells. It is filed as cell-based. The essentials: (§2)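 GI50 measured in HepG2 hepatocellular carcinoma and WI-38 embryonic diploid lung cells, calculated relative to a DMSO (negative) control.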
Data set [6] is described as follows: Cytotoxicity against human WI38 cells. It is filed as cell-based, WI-38. The essentials:
as §2

Data set [7] concerns Plasmodium falciparum. Description: Antimalarial activity against chloroquine-resistant Plasmodium falciparum Dd2 infected human erythrocytes at 5 uM after 72 hrs as inhibition of [3H]hypoxanthine uptake. It is filed as functional. In short, it runs like this:
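Single-point screen of Dd2 asexual blood stages in human red cells at final concentrations of 1 μM and 5 μM, with 72 h drug exposure and [3H]hypoxanthine pulse over the final 24 h. Read-out was percent inhibition of label uptake. Compounds giving >50% inhibition at 5 μM were re-screened.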

Data set [8] concerns Plasmodium falciparum. Briefly: Effect on Plasmodium falciparum Hsp70 ATPase activity assessed as fold change in Kcat at 100 uM relative to control. The essentials:
(§3)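 Single-turnover ATPase assay measuring kCAT of recombinant P. falciparum Hsp70 (E. coli Rosetta 2, Ni-chelate then Q-Sepharose purified), yeast Ssa1, or human HSPA1A (E. coli-expressed, untagged or His6). Optional J-domain partners: Hlj1 1.1 μM; Ydj1 0.045 μM with Ssa1, 0.9 μM with Pf or human Hsp70. Compound at 100 μM final; activity expressed as a fraction of the DMSO-only reaction under the same conditions, set to 1.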

In data set [9] the test system is Plasmodium falciparum. Description: Effect on Plasmodium falciparum Hsp70 ATPase activity assessed as fold change in Kcat at 100 uM in presence of J-domain containing yeast HlJ1 co-chaperone relative to control. In short, it runs like this:
as §3

Data set [10] has as its target Heat shock protein SSA1 (Saccharomyces cerevisiae S288c) (UniProt P10591). Description: Effect on Saccharomyces cerevisiae Ssa1 ATPase activity assessed as fold change at 100 uM in Kcat relative to control. In short, it runs like this:
as §3

Data set [11] has the same target. Description: Effect on Saccharomyces cerevisiae Ssa1 ATPase activity assessed as fold change in Kcat at 100 uM in presence of J-domain containing yeast HlJ1 co-chaperone relative to control. The essentials: as §3
Data set [12] concerns the target Heat shock 70 kDa protein 1A (Homo sapiens) (UniProt P0DMV8). Briefly: Effect on human HSPA1A ATPase activity assessed as fold change in Kcat at 100 uM relative to control. The essentials: as §3
For data set [13] the target is unchanged. Briefly: Effect on human HSPA1A ATPase activity assessed as fold change in Kcat at 100 uM in presence of J-domain containing Hdj1 co-chaperone relative to control.
In data set [14] the target is Heat shock protein SSA1 (Saccharomyces cerevisiae S288c) (UniProt P10591). Description: Effect on Saccharomyces cerevisiae Ssa1 ATPase activity assessed as fold change in Kcat at 100 uM in presence of J-domain containing yeast Ydj1 co-chaperone relative to control. In short, it runs like this: as §3
The target of data set [15] is Heat shock 70 kDa protein 1A (Homo sapiens) (UniProt P0DMV8). Description: Effect on human HSPA1A ATPase activity assessed as fold change in Kcat at 100 uM presence of J-domain containing yeast Ydj1 co-chaperone relative to control. In short, it runs like this:
as §3

The target is the same in data set [16]. Briefly: Inhibition of human Hsp70 ATPase activity assessed as reduction of rate of ATP hydrolysis. Set-up: scale not given: the % may be the effect or the level left.
The target of data set [17] is Heat shock protein SSA1 (Saccharomyces cerevisiae) (UniProt P10591). Briefly: Effect on yeast Hsp70 Ssa1 ATPase activity assessed as fold change in Kcat at 100 uM relative to control.

Some results are limits rather than exact numbers.

Chain of Heat shock protein SSA1 (Saccharomyces cerevisiae S288c) (P10591 whole entry): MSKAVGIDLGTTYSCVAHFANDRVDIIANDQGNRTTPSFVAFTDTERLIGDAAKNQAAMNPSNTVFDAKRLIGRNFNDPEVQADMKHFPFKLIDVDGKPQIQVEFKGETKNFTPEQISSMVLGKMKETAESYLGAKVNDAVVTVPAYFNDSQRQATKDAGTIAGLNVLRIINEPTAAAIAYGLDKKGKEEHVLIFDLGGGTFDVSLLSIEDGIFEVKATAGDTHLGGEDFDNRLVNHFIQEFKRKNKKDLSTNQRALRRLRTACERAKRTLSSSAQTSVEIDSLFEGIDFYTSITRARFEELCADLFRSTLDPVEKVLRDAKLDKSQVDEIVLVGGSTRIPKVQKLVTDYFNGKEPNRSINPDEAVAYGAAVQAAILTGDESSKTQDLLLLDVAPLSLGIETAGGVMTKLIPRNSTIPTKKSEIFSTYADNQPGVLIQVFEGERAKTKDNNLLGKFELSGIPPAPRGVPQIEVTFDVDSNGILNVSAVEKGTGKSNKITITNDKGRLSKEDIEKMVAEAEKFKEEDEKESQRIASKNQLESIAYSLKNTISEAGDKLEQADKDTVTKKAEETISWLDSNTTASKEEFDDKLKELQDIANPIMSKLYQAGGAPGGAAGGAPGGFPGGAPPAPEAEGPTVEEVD
Chain of Heat shock 70 kDa protein 1A (Homo sapiens) (P0DMV8 2-641 limits assumed): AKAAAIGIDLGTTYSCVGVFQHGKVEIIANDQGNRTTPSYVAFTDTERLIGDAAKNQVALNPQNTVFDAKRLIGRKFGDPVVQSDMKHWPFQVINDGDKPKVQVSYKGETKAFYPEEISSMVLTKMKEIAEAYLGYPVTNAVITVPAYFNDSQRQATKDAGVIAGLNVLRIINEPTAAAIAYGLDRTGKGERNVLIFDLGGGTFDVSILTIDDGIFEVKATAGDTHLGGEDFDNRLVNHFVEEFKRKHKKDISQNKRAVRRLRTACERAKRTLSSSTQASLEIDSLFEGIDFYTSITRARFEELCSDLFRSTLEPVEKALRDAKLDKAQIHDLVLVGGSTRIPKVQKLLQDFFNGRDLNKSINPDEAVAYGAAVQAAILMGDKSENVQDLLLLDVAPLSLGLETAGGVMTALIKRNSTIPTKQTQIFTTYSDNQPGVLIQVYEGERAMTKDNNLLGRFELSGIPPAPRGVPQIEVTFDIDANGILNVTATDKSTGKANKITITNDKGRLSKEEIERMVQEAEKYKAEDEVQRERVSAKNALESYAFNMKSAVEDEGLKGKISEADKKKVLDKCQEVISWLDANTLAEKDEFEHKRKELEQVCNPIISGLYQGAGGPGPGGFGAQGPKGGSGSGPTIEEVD
Chain of Heat shock 70 kDa protein (Plasmodium falciparum) (P11144 whole entry): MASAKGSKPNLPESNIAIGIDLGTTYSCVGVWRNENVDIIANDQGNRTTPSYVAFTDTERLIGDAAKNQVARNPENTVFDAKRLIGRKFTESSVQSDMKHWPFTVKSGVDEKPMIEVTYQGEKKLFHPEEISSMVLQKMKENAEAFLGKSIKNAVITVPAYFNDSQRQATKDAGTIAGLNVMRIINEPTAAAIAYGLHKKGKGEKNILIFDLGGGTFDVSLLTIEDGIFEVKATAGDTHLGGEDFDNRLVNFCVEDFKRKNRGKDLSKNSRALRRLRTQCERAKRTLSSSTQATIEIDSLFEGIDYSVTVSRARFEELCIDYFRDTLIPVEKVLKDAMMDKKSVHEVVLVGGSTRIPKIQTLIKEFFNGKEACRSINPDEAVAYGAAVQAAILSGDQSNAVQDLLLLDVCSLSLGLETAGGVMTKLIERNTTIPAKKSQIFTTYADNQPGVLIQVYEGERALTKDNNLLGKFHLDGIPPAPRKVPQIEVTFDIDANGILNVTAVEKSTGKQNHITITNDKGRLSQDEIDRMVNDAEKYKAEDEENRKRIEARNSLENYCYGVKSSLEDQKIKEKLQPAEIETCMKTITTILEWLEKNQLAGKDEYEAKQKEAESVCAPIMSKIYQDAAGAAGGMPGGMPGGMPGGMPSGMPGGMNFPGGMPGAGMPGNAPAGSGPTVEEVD

For `CCOC(=O)C1=C(C)N(Cc2ccccc2)C(=O)NC1c1ccccc1OS(=O)(=O)c1ccccc1[N+](=O)[O-]` (configuration not stated), it took 100 nM to reach half-maximal inhibition in [1] (IC50). For the same compound, the fold change (FC) in [2] turned out to be 0.99; in data set [3], 1.1; in data set [4], 0.74; in data set [8] it was 6.5; in data set [9], 1.4; in data set [10] it was 2.1. The fold change (FC) in data set [11] is 1; in data set [12], 3.6; in data set [13], 3.5; in data set [14], -1.3; in [15], -1.2; in data set [17], 2.1. Besides, the GI50 in data set [5] and in data set [6] was greater than 10000 nM in each case. In addition, the inhibition (as a rule, how much of the control response was suppressed) at 5 µM in data set [7] is greater than 50%. Also, in data set [16], the Activity was determined as 30%.

Turning to `CC(=O)O[C@H]1C(=O)[C@@]2(C)[C@H]([C@H](OC(=O)c3ccccc3)[C@]3(O)C[C@H](OC(=O)[C@H](O)[C@@H](NC(=O)c4ccccc4)c4ccccc4)C(C)=C1C3(C)C)[C@]1(OC(C)=O)CO[C@@H]1C[C@@H]2O` [PACLITAXEL], the GI50 (commonly the concentration giving 50% growth inhibition) in data set [5] was 1 nM; in data set [6], 13.7 nM.

For `CCOC(=O)C1=C(C)N(CCCCCC(=O)O)C(=O)NC1c1cccc([N+](=O)[O-])c1` (configuration not stated), in data set [1], the IC50 (commonly the concentration that gives 50% inhibition) was 1600 nM. Besides, the fold change (FC) in data set [2] is 1.01; in [3], 0.93; in [4], 0.85; in data set [8] it was 1.8; in data set [9], -1.1; in data set [10], 1.3. In addition, the fold change (FC) in data set [11] was 1; in data set [12] it was 1.4; in data set [13] it was 1.1; in data set [14] it was 1.1; in [15] it was -1.3; in data set [17], 1.3. Further, the GI50 in data set [5] and in data set [6] was greater than 10000 nM in each case. Further, the inhibition at 5 µM in data set [7] is greater than 50%.

As to `CC1=C(C(=O)OCc2ccccc2)C(c2ccc([N+](=O)[O-])cc2)NC(=O)N1CCCC(=O)N(CCN1CCOCC1)C(C(=O)NC(C)(C)C)c1ccc(-c2ccccc2)cc1` (configuration not stated), the IC50 in data set [1] came to 800 nM. Further, the fold change (FC) came out at 0.72 in [2]; 0.75 in data set [3]; 0.82 in [4]; 2.2 in data set [8]; 1.4 in data set [9]; 1.2 in data set [10]. The fold change (FC) in [11] was 1; in data set [12] it was 2; in [13], 2.9; in data set [14] it was -1.5; in data set [15], -1.1; in data set [17] it was 1.2. Moreover, the GI50 in data set [5] and in data set [6] was greater than 10000 nM throughout. This compound also displayed an inhibition at 5 µM in data set [7] greater than 50%.

Turning to `COC(=O)C1=C(Cc2ccccc2)NC(=O)NC1c1ccc2ccccc2c1` (configuration not stated), in data set [1], half-maximal inhibition (IC50) required 300 nM. Moreover, the fold change (FC) in [2] is 1; in [3], 1.2; in [4], 0.7; in data set [8] it was 1.4; in data set [9], -1.2; in data set [10], 2. In addition, the fold change (FC) is -1.2 in data set [11]; 1.3 in [12]; 2.5 in data set [13]; -1.3 in data set [14]; -1.2 in data set [15]; 2 in data set [17]. The GI50 in data set [5] and in [6] was greater than 10000 nM each time. The inhibition at 5 µM in data set [7] is greater than 50%. The Activity in [16] was 30%.

Take `CCCCCCN(C(=O)CCCCCN1C(=O)NC(c2ccc(-c3ccccc3)cc2)C(C(=O)OCc2ccccc2)=C1C)C(C(=O)NCCCC)C1CCCCC1` (configuration not stated): in [1], the IC50 was 1100 nM. The fold change (FC) in data set [2] is 0.74; in data set [3], 0.97; in data set [4], 0.95; in [8], 2.9; in [9], -1.5; in data set [10], -1.7. The fold change (FC) in [11] was 1.2; in data set [12], 2.3; in data set [13], 2.8; in [14] it was -1.3; in data set [15], 1.1; in [17], -1.7. For the same compound, the GI50 in [5] and in data set [6] was greater than 10000 nM throughout. The inhibition at 5 µM in data set [7] is greater than 50%.

Consider `CCOC(=O)C1=C(C)N(CCCC(=O)NCCn2c(-c3ccccc3)cc(C(=O)OC)c2C)C(=O)NC1c1ccc([N+](=O)[O-])cc1` (configuration not stated), for which inhibition in data set [1] was half-maximal at 30 nM (IC50). Moreover, the fold change (FC) in [2] was 1.02; in data set [3], 0.89; in data set [4] it was 0.8; in data set [8], 3.7; in data set [9] it was 1.5; in data set [10], -1.3. In addition, the fold change (FC) in data set [11] was -1.6; in data set [12], 2; in data set [13], 4.3; in data set [14], -1.6; in data set [15] it was -1.2; in [17], -1.3. In addition, the GI50 in [5] and in data set [6] was greater than 10000 nM each time. The inhibition at 5 µM in [7] is greater than 50%.

As for `COC(=O)c1cc(-c2ccccc2)n(CCNC(=O)CCCCCN2C(=O)NC(c3ccc(-c4ccccc4)cc3)C(C(=O)OCc3ccccc3)=C2C)c1C` (configuration not stated), in data set [1], the IC50 amounted to 50 nM. The fold change (FC) was 1.01 in [2]; 1.2 in data set [3]; 0.72 in data set [4]; 2.7 in [8]; -1.1 in [9]; 13.3 in [10]. The fold change (FC) in data set [11] was -6.5; in data set [12], 3.5; in data set [13], 5.3; in data set [14], -1.7; in [15], 1.5. The GI50 in [5] and in [6] was greater than 10000 nM in each case. The inhibition at 5 µM in data set [7] is greater than 50%. Besides, the Activity in data set [16] came out at 30%.

In turn, `CCCCNC(=O)C(c1ccc(-c2ccccc2)cc1)N(CCN1CCOCC1)C(=O)CCCCCN1C(=O)NC(c2ccc([N+](=O)[O-])cc2)C(C(=O)OCc2ccccc2)=C1C` (configuration not stated) showed a concentration for half-maximal inhibition (IC50) in data set [1] of 200 nM. The fold change (FC) in [2] was 0.73; in [3] it was 1; in data set [4] it was 0.74; in data set [8], 2.3; in data set [9], -1.3; in [10], -1.6. Also, the fold change (FC) in [11] is -1.1; in data set [12], 1; in data set [13], 4.7; in data set [14], -2.6; in data set [15] it was 1; in data set [17], -1.6. For the same compound, the GI50 in [5] and in [6] was greater than 10000 nM each time. The same compound showed an inhibition at 5 µM in data set [7] greater than 50%.

For the compound `CCCCN1C(=O)NC(c2ccc(OC)cc2)C(C(=O)OCc2ccccc2)=C1C` (configuration not stated), 200 nM corresponded to half-maximal inhibition in data set [1] (IC50). Besides, the fold change (FC) is 0.92 in data set [2]; 0.95 in [3]; 0.8 in [4]; 7.2 in data set [8]; -1.1 in data set [9]; 2.3 in [10]. Moreover, the fold change (FC) was 1 in data set [11]; 4.5 in [12]; 4.5 in [13]; -1.1 in data set [14]; 1.1 in [15]. The GI50 in data set [5] and in data set [6] was greater than 10000 nM throughout. Further, in [7], the inhibition at 5 µM was greater than 50%.
